What was measured:
[1] = species on record: Rattus norvegicus; assay: Percent inhibition on GH release from rat pituitary cells; type: functional, Pituitary gland cell; parameters: concentration or dose not given beside the values
Summary of the method: (§1)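 Anterior pituitaries from female Wistar rats (180-200 g) dispersed with dispase. Cells seeded at (0.5-5) × 10^5 per well in MEM with 10% FCS and attached at least 3 days. Then 4 h incubation with or without analogue plus 10 nM GHRH, four dishes per group. Rat GH and PRL measured by commercial assay; response given as % change versus untreated control dishes.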

[2] = species on record: Rattus norvegicus; assay: Percent inhibition on PRL release from rat pituitary cells; type: functional, Pituitary gland cell; parameters: concentration or dose not given beside the values; summary of the method: as §1
[3] = target: Somatostatin receptor type 2 (Homo sapiens, UniProt P30874); assay: Inhibitory concentration against human somatostatin receptor type 2 in CC531 cells; type: cell-based
Somatostatin receptor type 2, sequence (P30874 whole entry): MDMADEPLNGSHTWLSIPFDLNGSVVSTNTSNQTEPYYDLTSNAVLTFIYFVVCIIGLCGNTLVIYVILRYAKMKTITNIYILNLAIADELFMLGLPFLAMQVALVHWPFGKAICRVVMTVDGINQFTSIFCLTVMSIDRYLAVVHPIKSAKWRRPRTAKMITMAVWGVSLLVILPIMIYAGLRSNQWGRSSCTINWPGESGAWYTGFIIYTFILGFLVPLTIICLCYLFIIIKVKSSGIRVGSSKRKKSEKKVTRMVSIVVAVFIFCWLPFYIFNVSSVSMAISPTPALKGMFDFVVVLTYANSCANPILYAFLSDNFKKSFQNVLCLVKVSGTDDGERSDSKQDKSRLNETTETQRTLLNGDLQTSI
Summary of the method: (§2)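 Competitive binding on membranes (25-50 µg protein) from stably transfected cells expressing one human sst subtype: CC531 for sst2, CHO-K1 for sst3 and sst5. Stopped with ice-cold Hepes buffer pH 7.6 and centrifuged; washed pellet γ-counted. Nonspecific binding taken with 1 µM unlabeled SRIF analogue.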

[4] = target: Somatostatin receptor type 3 (Homo sapiens, UniProt P32745); assay: Inhibitory concentration against human somatostatin receptor type 3 in CHO-K1 cells; type: cell-based; summary of the method: as §2
Somatostatin receptor type 3, sequence (P32745 whole entry): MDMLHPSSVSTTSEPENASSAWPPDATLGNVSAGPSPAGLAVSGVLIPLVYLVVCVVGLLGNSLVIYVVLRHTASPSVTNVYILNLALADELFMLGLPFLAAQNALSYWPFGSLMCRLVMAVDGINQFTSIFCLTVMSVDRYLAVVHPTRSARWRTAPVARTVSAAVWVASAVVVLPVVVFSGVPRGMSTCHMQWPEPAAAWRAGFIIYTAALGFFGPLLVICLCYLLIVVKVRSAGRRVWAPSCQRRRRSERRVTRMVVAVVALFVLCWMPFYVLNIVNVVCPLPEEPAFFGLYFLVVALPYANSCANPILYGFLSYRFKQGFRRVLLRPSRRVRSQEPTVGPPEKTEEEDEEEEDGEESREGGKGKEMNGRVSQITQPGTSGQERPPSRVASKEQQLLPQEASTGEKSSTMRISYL

[5] = target: Somatostatin receptor type 5 (Homo sapiens, UniProt P35346); assay: Inhibitory concentration against human somatostatin receptor type 5 in CHO-K1 cells; type: cell-based; summary of the method: as §2
Somatostatin receptor type 5, sequence (P35346 whole entry): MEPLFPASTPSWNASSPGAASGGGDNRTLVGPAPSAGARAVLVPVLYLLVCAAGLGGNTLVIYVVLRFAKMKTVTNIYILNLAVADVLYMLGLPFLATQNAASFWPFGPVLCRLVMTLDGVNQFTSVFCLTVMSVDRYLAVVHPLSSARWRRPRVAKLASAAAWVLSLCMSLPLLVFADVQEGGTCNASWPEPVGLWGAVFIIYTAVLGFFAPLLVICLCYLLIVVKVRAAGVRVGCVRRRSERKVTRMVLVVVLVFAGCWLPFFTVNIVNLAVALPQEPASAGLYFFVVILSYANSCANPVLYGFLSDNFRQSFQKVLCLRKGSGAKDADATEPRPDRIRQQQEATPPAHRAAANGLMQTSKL

[6] = species on record: Rattus norvegicus; assay: Inhibitory concentration on PRL release from rat pituitary cells; type: functional, cell-based; details: Pituitary gland cell; summary of the method: as §1
[7] = species on record: Rattus norvegicus; assay: Inhibitory concentration on GH release from rat pituitary cells; type: functional, cell-based; details: Pituitary gland cell; summary of the method: as §1

SMILES | IC50 [3] | IC50 [4] | IC50 [5] | IC50 [6] | IC50 [7] | Inhibition [1] | Inhibition [2]
CC(C)[C@@H]1NC(=O)[C@H](CCCCN)NC(=O)[C@@H](Cc2c[nH]c3ccccc23)NC(=O)[C@H](Cc2ccc(O)cc2)NC(=O)[C@@H](NC(=O)[C@H](N)Cc2ccc(N)cc2)CSSC[C@@H](C(=O)N[C@@H](CC(=O)O)C(N)=O)NC1=O [listing 1 of 2 here] | – | – | – | – | – | 41% | -9%
CC(C)[C@@H]1NC(=O)[C@H](CCCCN)NC(=O)[C@@H](Cc2c[nH]c3ccccc23)NC(=O)[C@H](Cc2ccc(O)c(I)c2)NC(=O)[C@@H](NC(=O)[C@H](N)Cc2ccc(N)cc2)CSSC[C@@H](C(=O)N[C@H](C(N)=O)[C@@H](C)O)NC1=O [listing 1 of 2 here] | – | – | – | – | – | 12% | 14%
C[C@H](N)C(=O)NCC(=O)N[C@H]1CSSC[C@@H](C(=O)O)NC(=O)[C@H](CO)NC(=O)[C@H]([C@@H](C)O)NC(=O)[C@H](Cc2ccccc2)NC(=O)[C@H]([C@@H](C)O)NC(=O)[C@H](CCCCN)NC(=O)[C@H](Cc2c[nH]c3ccccc23)NC(=O)[C@H](Cc2ccccc2)NC(=O)[C@H](Cc2ccccc2)NC(=O)[C@H](CC(N)=O)NC(=O)[C@H](CCCCN)NC1=O [SOMATOSTATIN] | – | – | – | 0.2 nM | 0.1 nM | 66% | 30%
CC(C)[C@@H]1NC(=O)[C@H](CCCCN)NC(=O)[C@@H](Cc2c[nH]c3ccccc23)NC(=O)[C@H](Cc2ccc(O)c(I)c2)NC(=O)[C@@H](NC(=O)[C@H](N)Cc2ccc(N)c(I)c2)CSSC[C@@H](C(=O)N[C@@H](CC(=O)O)C(N)=O)NC1=O [listing 1 of 2 here] | – | – | – | – | – | 55% | 15%
CC(C)[C@@H]1NC(=O)[C@H](CCCCN)NC(=O)[C@@H](Cc2c[nH]c3ccccc23)NC(=O)[C@H](Cc2ccc(O)cc2)NC(=O)[C@@H](NC(=O)[C@H](N)Cc2ccccc2)CSSC[C@@H](C(=O)N[C@@H](CC(=O)O)C(N)=O)NC1=O | 18.6 nM | > 1000 nM | – | – | 1.1 nM | – | –
CC(C)[C@@H]1NC(=O)[C@H](CCCCN)NC(=O)[C@@H](Cc2c[nH]c3ccccc23)NC(=O)[C@H](Cc2ccc(O)cc2)NC(=O)[C@@H](NC(=O)[C@H](N)Cc2ccc(N)cc2)CSSC[C@@H](C(=O)N[C@@H](C(N)=O)[C@H](C)O)NC1=O [listing 2 of 2 here] | – | – | – | – | – | -11% | 8%
CC(C)[C@@H]1NC(=O)[C@H](CCCCN)NC(=O)[C@@H](Cc2c[nH]c3ccccc23)NC(=O)[C@H](Cc2ccc(O)cc2)NC(=O)[C@@H](NC(=O)[C@H](N)Cc2ccc(N)cc2)CSSC[C@@H](C(=O)N[C@H](C(N)=O)[C@@H](C)O)NC1=O [listing 1 of 2 here] | – | – | – | – | – | 47% | 20%
CC(C)[C@@H]1NC(=O)[C@H](CCCCN)NC(=O)[C@@H](Cc2c[nH]c3ccccc23)NC(=O)[C@H](Cc2ccc(O)cc2)NC(=O)[C@@H](NC(=O)[C@H](N)Cc2ccc(N)c(I)c2)CSSC[C@@H](C(=O)N[C@H](C(N)=O)[C@@H](C)O)NC1=O [listing 2 of 2 here] | – | – | – | – | – | 60% | 35%
CC(C)[C@@H]1NC(=O)[C@H](CCCCN)NC(=O)[C@@H](Cc2c[nH]c3ccccc23)NC(=O)[C@H](Cc2ccc(O)cc2)NC(=O)[C@@H](NC(=O)[C@H](N)Cc2ccc(N)cc2)CSSC[C@@H](C(=O)N[C@H](CC(=O)O)C(N)=O)NC1=O [listing 2 of 2 here] | – | – | – | – | – | 18% | 11%
CC(C)[C@@H]1NC(=O)[C@H](CCCCN)NC(=O)[C@@H](Cc2c[nH]c3ccccc23)NC(=O)[C@H](Cc2ccc(O)cc2)NC(=O)[C@@H](NC(=O)[C@H](N)Cc2ccc(N)c(I)c2)CSSC[C@@H](C(=O)N[C@@H](CC(=O)O)C(N)=O)NC1=O [listing 2 of 2 here] | – | – | – | – | – | 17% | 12%
CC(C)[C@@H]1NC(=O)[C@H](CCCCN)NC(=O)[C@@H](Cc2c[nH]c3ccccc23)NC(=O)[C@H](Cc2ccc(O)c(I)c2)NC(=O)[C@@H](NC(=O)[C@H](N)Cc2ccc(N)c(I)c2)CSSC[C@@H](C(=O)N[C@H](C(N)=O)[C@@H](C)O)NC1=O [listing 2 of 2 here] | – | – | – | – | – | 58% | 29%

Now from value to molecule, other results behind:

IC50 [3] | IC50 [4] | IC50 [5] | IC50 [6] | IC50 [7] | SMILES | Inhibition [1] | Inhibition [2]
1.1 nM | > 1000 nM | 30 nM | > 100 nM | – | CC(C)[C@@H]1NC(=O)[C@H](CCCCN)NC(=O)[C@@H](Cc2c[nH]c3ccccc23)NC(=O)[C@H](Cc2ccc(O)cc2)NC(=O)[C@@H](NC(=O)[C@H](N)Cc2ccc(N)cc2)CSSC[C@@H](C(=O)N[C@H](CC(=O)O)C(N)=O)NC1=O [listing 1 of 2 here] | – | –
17 nM | > 1000 nM | – | – | – | CC(C)[C@@H]1NC(=O)[C@H](CCCCN)NC(=O)[C@@H](Cc2c[nH]c3ccccc23)NC(=O)[C@H](Cc2ccc(O)cc2)NC(=O)[C@@H](NC(=O)[C@H](N)Cc2ccc(N)cc2)CSSC[C@@H](C(=O)N[C@@H](C(N)=O)[C@H](C)O)NC1=O [listing 1 of 2 here] | – | –
1.4 nM | > 1000 nM | – | 0.1 nM | 0.1 nM | CC(C)[C@@H]1NC(=O)[C@H](CCCCN)NC(=O)[C@@H](Cc2c[nH]c3ccccc23)NC(=O)[C@H](Cc2ccc(O)cc2)NC(=O)[C@@H](NC(=O)[C@H](N)Cc2ccc(N)c(I)c2)CSSC[C@@H](C(=O)N[C@H](C(N)=O)[C@@H](C)O)NC1=O [listing 1 of 2 here] | – | –
11 nM | > 1000 nM | 54 nM | 26 nM | 14.8 nM | CC(C)[C@@H]1NC(=O)[C@H](CCCCN)NC(=O)[C@@H](Cc2c[nH]c3ccccc23)NC(=O)[C@H](Cc2ccc(O)cc2)NC(=O)[C@@H](NC(=O)[C@H](N)Cc2ccc(N)cc2)CSSC[C@@H](C(=O)N[C@@H](CC(=O)O)C(N)=O)NC1=O [listing 2 of 2 here] | – | –
1.6 nM | > 1000 nM | – | 2.2 nM | 0.08 nM | CC(C)[C@@H]1NC(=O)[C@H](CCCCN)NC(=O)[C@@H](Cc2c[nH]c3ccccc23)NC(=O)[C@H](Cc2ccc(O)cc2)NC(=O)[C@@H](NC(=O)[C@H](N)Cc2ccc(N)cc2)CSSC[C@@H](C(=O)N[C@H](C(N)=O)[C@@H](C)O)NC1=O [listing 2 of 2 here] | – | –
6.2 nM | > 1000 nM | – | – | – | CC(C)[C@@H]1NC(=O)[C@H](CCCCN)NC(=O)[C@@H](Cc2c[nH]c3ccccc23)NC(=O)[C@H](Cc2ccc(O)c(I)c2)NC(=O)[C@@H](NC(=O)[C@H](N)Cc2ccc(N)cc2)CSSC[C@@H](C(=O)N[C@H](C(N)=O)[C@@H](C)O)NC1=O [listing 2 of 2 here] | – | –
12 nM | > 1000 nM | 74 nM | – | – | CC(C)[C@@H]1NC(=O)[C@H](CCCCN)NC(=O)[C@@H](Cc2c[nH]c3ccccc23)NC(=O)[C@H](Cc2ccc(O)cc2)NC(=O)[C@@H](NC(=O)[C@H](N)Cc2ccc(N)c(I)c2)CSSC[C@@H](C(=O)N[C@@H](CC(=O)O)C(N)=O)NC1=O [listing 1 of 2 here] | – | –
0.63 nM | > 1000 nM | – | 0.23 nM | 0.15 nM | CC(C)[C@@H]1NC(=O)[C@H](CCCCN)NC(=O)[C@@H](Cc2c[nH]c3ccccc23)NC(=O)[C@H](Cc2ccc(O)c(I)c2)NC(=O)[C@@H](NC(=O)[C@H](N)Cc2ccc(N)c(I)c2)CSSC[C@@H](C(=O)N[C@H](C(N)=O)[C@@H](C)O)NC1=O [listing 1 of 2 here] | – | –
1.9 nM | > 1000 nM | 2.9 nM | – | – | CC(C)[C@@H]1NC(=O)[C@H](CCCCN)NC(=O)[C@@H](Cc2c[nH]c3ccccc23)NC(=O)[C@H](Cc2ccc(O)c(I)c2)NC(=O)[C@@H](NC(=O)[C@H](N)Cc2ccc(N)c(I)c2)CSSC[C@@H](C(=O)N[C@@H](CC(=O)O)C(N)=O)NC1=O [listing 2 of 2 here] | – | –
